Legend:
[1] = system: Mycobacterium tuberculosis; assay: Inhibition of Mycobacterium tuberculosis LdtMt1 expressed in Escherichia coli assessed as efficiency of acylation reaction by measuring ratio of K2 to Kapp by stopped-flow spectrofluorimetric method
Method in brief: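 His-tagged LdtMt1 expressed in E. coli and purified by Ni2+-NTA affinity, then by size-exclusion chromatography in 100 mM sodium phosphate pH 6.4 with 300 mM NaCl. Inactivation kinetics measured by stopped-flow spectrofluorimetry in 100 mM sodium phosphate, pH 6.0, at 10 °C. k1, k2 and k2/Kapp were calculated from the fluorescence kinetics.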

[2] = system: Mycobacterium tuberculosis; assay: Activity at Mycobacterium tuberculosis beta lactamase BlaC expressed in Escherichia coli by spectrophotometric method
Method in brief: (§1)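 BlaC produced in E. coli, purified by Ni-NTA affinity and size-exclusion chromatography. Carbapenem hydrolysis followed spectrophotometrically in 100 mM MES buffer, pH 6.4, at 20 °C. Direct determination of kcat and Km for substrates with Km above 10 μM. For the other compounds, kcat and Km were obtained by competition against the reporter substrate nitrocefin.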

[3] = system: Mycobacterium tuberculosis; assay: Activity at Mycobacterium tuberculosis beta lactamase BlaC expressed in Escherichia coli assessed as ratio of Kcat to Km by spectrophotometric method; method in brief: as §1

SMILES	Ratio [1] [M⁻¹ s⁻¹]	Km [2] [µM]	kcat/Km [3] [M⁻¹ s⁻¹]
CCSC1=C(C(=O)O)N2C(=O)[C@H]([C@@H](C)OC(=O)c3c(F)c(F)c(F)c(F)c3F)[C@H]2[C@H]1C	25000	1.4	840
C[C@@H](O)[C@H]1C(=O)N2C(C(=O)O)=C(S[C@@H]3CN[C@H](CNS(N)(=O)=O)C3)[C@H](C)[C@H]12	1500	0.46	1500
C[C@@H](O)[C@H]1C(=O)N2C(C(=O)O)=C(S[C@@H]3CN[C@H](C(=O)Nc4cccc(C(=O)O)c4)C3)[C@H](C)[C@H]12	23000	4.8	330
CCSC1=C(C(=O)O)N2C(=O)[C@H]([C@@H](C)O)[C@H]2[C@H]1C	10800	11	3700
C[C@@H](O)[C@H]1C(=O)N2C(C(=O)O)=C(SCCN)[C@H](C)[C@H]12	3600	3.5	320
C[C@@H](O)[C@H]1C(=O)N2C(C(=O)O)=C(SCCc3cn(-c4ccccc4)nn3)[C@H](C)[C@H]12	26000	0.31	2100
C[C@@H](O)[C@H]1C(=O)N2C(C(=O)O)=C(S[C@@H]3CN[C@H](C(=O)N(C)C)C3)[C@H](C)[C@H]12	1300	0.92	1000
CC(c1ccc(C(=O)O)cc1)n1cc(CCSC2=C(C(=O)O)N3C(=O)[C@H]([C@@H](C)O)[C@H]3[C@H]2C)nn1 (some centres not stated)	29000	47	3200
C[C@@H](O)[C@H]1C(=O)N2C(C(=O)O)=C(SCCc3cn(-c4cccc(C(=O)O)c4)nn3)[C@H](C)[C@H]12	36000	19	13000
C[C@@H](O)[C@H]1C(=O)N2C(C(=O)O)=C(SCCc3cn(CCc4c[nH]c5ccccc45)nn3)[C@H](C)[C@H]12	28000	0.17	2000
C[C@@H](O)[C@H]1C(=O)N2C(C(=O)O)=C(SCCc3ccccc3)[C@H](C)[C@H]12	39000	1.5	360
C[C@@H](O)[C@H]1C(=O)N2C(C(=O)O)=C(SCCc3cn(-c4ccccc4C(=O)O)nn3)[C@H](C)[C@H]12	26000	3.3	300
C[C@@H](O)[C@H]1C(=O)N2C(C(=O)O)=C(SCCc3cn(CCCCC(=O)O)nn3)[C@H](C)[C@H]12	9600	56	5700
CCSC1=C(C(=O)O)N2C(=O)[C@H]([C@@H](C)OC(=O)c3ccccc3)[C@H]2[C@H]1C	3800	1.2	1500

— ChEMBL document CHEMBL3797045, “Routes of Synthesis of Carbapenems for Optimizing Both the Inactivation of L,D-Transpeptidase LdtMt1 of Mycobacterium tuberculosis and the Stability toward Hydrolysis by β-Lactamase BlaC” (J Med Chem, 2016)
